Results published in ChEMBL document CHEMBL4138098, “Synthesis and pharmacological evaluation of neurosteroid photoaffinity ligands” (Eur J Med Chem, 2017).
pEC50: −log10 of the molar value. Calls of active or inactive are those of the source. The rule behind the calls is not given here.

Columns and labels:
[1] = molecular target: T1, GABA-A receptor; alpha-1/beta-2/gamma-2 (Homo sapiens, UniProt P14867+P18507+P47870); test: Positive allosteric modulation of human GABAA receptor alpha1beta2gamma2L expressed in Xenopus laevis oocytes assessed as potentiation of GABA chloride current incubated for 15 to 25 secs by two-electrode voltage clamp assay; assay type: cell-based
T1 sequence (P14867 whole entry): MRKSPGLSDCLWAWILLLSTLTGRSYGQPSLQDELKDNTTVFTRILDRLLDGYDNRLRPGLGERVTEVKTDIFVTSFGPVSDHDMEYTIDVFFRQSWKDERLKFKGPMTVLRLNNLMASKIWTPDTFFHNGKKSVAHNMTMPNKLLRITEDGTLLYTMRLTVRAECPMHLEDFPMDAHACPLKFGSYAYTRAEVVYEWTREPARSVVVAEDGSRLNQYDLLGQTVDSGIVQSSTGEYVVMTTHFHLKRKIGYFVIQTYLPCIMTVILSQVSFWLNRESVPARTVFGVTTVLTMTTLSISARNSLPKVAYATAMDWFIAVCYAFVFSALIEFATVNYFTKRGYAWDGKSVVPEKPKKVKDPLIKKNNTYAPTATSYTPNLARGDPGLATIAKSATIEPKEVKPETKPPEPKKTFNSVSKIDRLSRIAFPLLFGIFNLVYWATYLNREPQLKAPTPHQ
T1 sequence (P47870 whole entry): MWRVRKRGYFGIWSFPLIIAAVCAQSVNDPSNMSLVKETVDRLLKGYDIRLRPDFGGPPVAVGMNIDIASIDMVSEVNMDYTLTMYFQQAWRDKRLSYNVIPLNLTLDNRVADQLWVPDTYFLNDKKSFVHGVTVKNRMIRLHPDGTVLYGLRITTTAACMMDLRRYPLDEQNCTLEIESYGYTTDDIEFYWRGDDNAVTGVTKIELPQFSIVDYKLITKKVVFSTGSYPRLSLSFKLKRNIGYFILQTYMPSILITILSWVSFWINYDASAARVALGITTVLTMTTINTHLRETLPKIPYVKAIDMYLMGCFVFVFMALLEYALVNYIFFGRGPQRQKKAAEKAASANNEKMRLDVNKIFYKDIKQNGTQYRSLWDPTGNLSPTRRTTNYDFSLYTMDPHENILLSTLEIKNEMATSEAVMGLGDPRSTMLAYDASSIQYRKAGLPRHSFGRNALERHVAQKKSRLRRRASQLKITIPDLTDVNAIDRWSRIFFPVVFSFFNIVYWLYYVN
T1 sequence (P18507 whole entry): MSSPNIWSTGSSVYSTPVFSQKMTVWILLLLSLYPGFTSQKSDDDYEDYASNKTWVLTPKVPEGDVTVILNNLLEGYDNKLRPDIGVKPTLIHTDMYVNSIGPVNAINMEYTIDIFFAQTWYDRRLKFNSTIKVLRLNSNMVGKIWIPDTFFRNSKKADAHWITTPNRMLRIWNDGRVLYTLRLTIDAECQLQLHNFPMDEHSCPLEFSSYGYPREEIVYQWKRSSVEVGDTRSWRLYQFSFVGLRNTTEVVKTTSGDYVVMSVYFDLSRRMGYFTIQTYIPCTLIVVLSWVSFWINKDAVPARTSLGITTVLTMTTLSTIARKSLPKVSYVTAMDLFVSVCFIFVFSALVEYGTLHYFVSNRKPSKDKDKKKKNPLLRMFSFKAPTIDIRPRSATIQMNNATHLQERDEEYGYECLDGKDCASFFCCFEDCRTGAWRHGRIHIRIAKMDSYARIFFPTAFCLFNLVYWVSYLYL
In short: (§1)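 Xenopus laevis oocytes injected with ~100 ng cRNA of human α1, β2, γ2L (1:1:2). Two-electrode voltage clamp at −50 mV, room temperature, perfused with ND96 pH 7.5. Compound diluted from DMSO stock into ND96 (≤1% DMSO final). Applied 15–25 s with ~3 min washes.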

[2] = molecular target: T2, GABA-A receptor; alpha-1/beta-3/gamma-2 (Homo sapiens) (UniProt P14867+P18507+P28472); test: (§2) Displacement of [3H]muscimol from human GABAA receptor alpha1beta3gamma2 expressed in HEK293 TetR cell membranes after 1 hr by liquid scintillation counting method
In short: (§3)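 Membranes from HEK293 TetR cells expressing human α1β3γ2 GABAA receptor (200 μg protein) in 10 mM phosphate pH 7.4, 200 mM KCl, 1 mM EDTA. Filtered on PEI-treated GF/B filters, washed cold, scintillation counted. Triplicates, mean ± SD.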

[3] = molecular target: T3, GABA-A receptor; alpha-1/beta-3/gamma-2 (Homo sapiens, UniProt P14867+P18507+P28472); test: as §2; in short: as §3
T3 sequence (P14867 whole entry): T1 sequence (P14867 whole entry)
T3 sequence (P18507 whole entry): T1 sequence (P18507 whole entry)
T3 sequence (P28472 whole entry): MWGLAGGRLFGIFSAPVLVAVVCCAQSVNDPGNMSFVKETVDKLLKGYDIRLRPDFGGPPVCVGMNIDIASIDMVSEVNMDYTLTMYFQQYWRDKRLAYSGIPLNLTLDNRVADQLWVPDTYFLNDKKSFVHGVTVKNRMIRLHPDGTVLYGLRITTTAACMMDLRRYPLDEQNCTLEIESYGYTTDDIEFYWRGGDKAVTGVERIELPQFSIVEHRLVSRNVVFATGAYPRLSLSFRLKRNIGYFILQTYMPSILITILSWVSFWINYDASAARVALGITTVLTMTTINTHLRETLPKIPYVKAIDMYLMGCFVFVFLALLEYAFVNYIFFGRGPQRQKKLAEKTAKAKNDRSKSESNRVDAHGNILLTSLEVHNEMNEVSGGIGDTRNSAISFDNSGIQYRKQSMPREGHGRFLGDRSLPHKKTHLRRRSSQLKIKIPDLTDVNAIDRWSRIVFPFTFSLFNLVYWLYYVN

[4] = molecular target: T2, GABA-A receptor; alpha-1/beta-3/gamma-2 (Homo sapiens); test: Induction of [3H]azietomidate photoincorporation at human GABAA receptor alpha1beta3gamma2 expressed in HEK293 TetR cells at 1 uM after 30 mins by liquid scintillation counting method relative to control; assay type: cell-based
In short: (§4)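 Radioligand resuspended 30 min at 4°C; unlabeled steroid added (0.5% methanol final), 30 min at 4°C. Irradiated 30 min on ice at 365 nm. SDS-PAGE; stained subunit bands excised and counted by liquid scintillation; duplicates, means and ranges.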

[5] = molecular target: T2, GABA-A receptor; alpha-1/beta-3/gamma-2 (Homo sapiens); test: Induction of [3H]R-mTFD-MPAB photoincorporation at human GABAA receptor alpha1beta3gamma2 expressed in HEK293 TetR cells at 10 uM after 30 mins by liquid scintillation counting method relative to control; assay type: cell-based; in short: as §4
[6] = molecular target: T4, Gamma-aminobutyric acid receptor subunit beta-3 (Homo sapiens) (UniProt P28472); test: Binding affinity to human GABAA receptor beta3 assessed as photolabeling at 0.7 uM after 30 mins by Coomassie blue staining based fluorographic method relative to control; conditions: tested as the 3H-labelled form
T4 sequence (whole entry): T3 sequence (P28472 whole entry)

[7] = molecular target: T5, Gamma-aminobutyric acid receptor subunit alpha-1 (Homo sapiens) (UniProt P14867); test: Binding affinity to human GABAA receptor alpha1 assessed as photolabeling at 0.7 uM after 30 mins by Coomassie blue staining based fluorographic method relative to control; conditions: tested as the 3H-labelled form
T5 sequence (whole entry): T1 sequence (P14867 whole entry)

[8] = tested on: Anura; test: Anesthetic activity in tadpole assessed as loss of righting reflexes at 0.03 to 10 uM pretreated with tadpole followed by compound washout and transfer to fresh water measured up to 1 hr; assay type: functional, organism-based
[9] = tested on: Anura; test: Anesthetic activity in tadpole assessed as loss of righting reflexes; assay type: functional, organism-based
[10] = tested on: Anura; test: Potency index, ratio of Alphaxalone EC50 to compound EC50 for anesthetic activity in tadpole; assay type: functional
[11] = molecular target: GABA-A receptor; alpha-1/beta-2/gamma-2 (Homo sapiens) (UniProt P14867+P47870+P18507); test: Positive allosteric modulation of human GABAA receptor alpha1beta2gamma2L expressed in Xenopus laevis oocytes assessed as potentiation of GABA chloride current up to 100 uM incubated for 15 to 25 secs by two-electrode voltage clamp assay relative to control; assay type: cell-based; in short: as §1
[12] = molecular target: T2, GABA-A receptor; alpha-1/beta-3/gamma-2 (Homo sapiens); test: Binding affinity to human GABAA receptor alpha1beta3gamma2 expressed in HEK293 TetR cells assessed as photolabeling at 0.4 uM after 30 mins in presence of 100 uM bicuculline by coomassie blue staining based fluorographic method; assay type: cell-based; conditions: tested as the 3H-labelled form
[13] = molecular target: T2, GABA-A receptor; alpha-1/beta-3/gamma-2 (Homo sapiens); test: Binding affinity to human GABAA receptor alpha1beta3gamma2 expressed in HEK293 TetR cells assessed as photolabeling at 0.4 uM after 30 mins in presence of 300 uM GABA by coomassie blue staining based fluorographic method; assay type: cell-based; conditions: tested as the 3H-labelled form
[14] = molecular target: T2, GABA-A receptor; alpha-1/beta-3/gamma-2 (Homo sapiens); test: Binding affinity to human GABAA receptor alpha1beta3gamma2 expressed in HEK293 TetR cells assessed as photolabeling at 0.4 uM after 30 mins in presence of 300 uM GABA and 30 uM alphaxalone by coomassie blue staining based fluorographic method; assay type: cell-based; conditions: tested as the 3H-labelled form
[15] = molecular target: T2, GABA-A receptor; alpha-1/beta-3/gamma-2 (Homo sapiens); test: Induction of [3H]azietomidate photoincorporation at human GABAA receptor alpha1beta3gamma2 expressed in HEK293 TetR cells at 30 uM after 30 mins by liquid scintillation counting method; assay type: cell-based
In short: (§5)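 Purified FLAG-tagged human α1β3γ2 GABAAR from tetracycline-inducible HEK293S cells, in 5 mM CHAPS/0.2 mM asolectin. Equilibrated 30 min at 4°C with 3 μM [3H]azietomidate or 1 μM [3H]R-mTFD-MPAB, then with test drug (final methanol 0.5%) for another 30 min at 4°C. Irradiated on ice at 365 nm for 30 min. Stained subunit bands excised from SDS-PAGE gels; 3H counted by liquid scintillation.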

[16] = molecular target: T2, GABA-A receptor; alpha-1/beta-3/gamma-2 (Homo sapiens); test: Induction of [3H]R-mTFD-MPAB photoincorporation at human GABAA receptor alpha1beta3gamma2 expressed in HEK293 TetR cells at 30 uM after 30 mins by liquid scintillation counting method; assay type: cell-based; in short: as §5
[17] = molecular target: T2, GABA-A receptor; alpha-1/beta-3/gamma-2 (Homo sapiens); test: Induction of [3H]azietomidate photoincorporation at human GABAA receptor alpha1beta3gamma2 expressed in HEK293 TetR cells at 0.3 to 1 uM after 30 mins by liquid scintillation counting method; assay type: cell-based; in short: as §4
[18] = molecular target: T2, GABA-A receptor; alpha-1/beta-3/gamma-2 (Homo sapiens); test: Induction of [3H]R-mTFD-MPAB photoincorporation at human GABAA receptor alpha1beta3gamma2 expressed in HEK293 TetR cells at 0.3 to 1 uM after 30 mins by liquid scintillation counting method; assay type: cell-based; in short: as §4
[19] = tested on: Anura; test: Anesthetic activity in tadpole assessed as loss of righting reflexes at 0.01 to 1 uM pretreated with tadpole followed by compound washout and transfer to fresh water measured up to 1 hr; assay type: functional, organism-based
[20] = molecular target: T2, GABA-A receptor; alpha-1/beta-3/gamma-2 (Homo sapiens); test: Binding affinity to human GABAA receptor alpha1beta3gamma2 expressed in HEK293 TetR cells assessed as photolabeling at 0.7 uM after 30 mins in presence of 100 uM bicuculline by coomassie blue staining based fluorographic method; assay type: cell-based; conditions: tested as the 3H-labelled form
[21] = molecular target: T2, GABA-A receptor; alpha-1/beta-3/gamma-2 (Homo sapiens); test: Binding affinity to human GABAA receptor alpha1beta3gamma2 expressed in HEK293 TetR cells assessed as photolabeling at 0.7 uM after 30 mins in presence of 300 uM GABA by coomassie blue staining based fluorographic method; assay type: cell-based; conditions: tested as the 3H-labelled form
[22] = molecular target: T2, GABA-A receptor; alpha-1/beta-3/gamma-2 (Homo sapiens); test: Binding affinity to human GABAA receptor alpha1beta3gamma2 expressed in HEK293 TetR cells assessed as photolabeling at 0.7 uM after 30 mins in presence of 300 uM GABA and 30 uM alphaxalone by coomassie blue staining based fluorographic method; assay type: cell-based; conditions: tested as the 3H-labelled form

Compound | pEC50 [1] | inhibition [2] | pEC50 [3] | Activity [6] [%] | Activity [7] [%] | Activity [8] | pEC50 [9] | Ratio EC50 [10] | fold change (FC) [11] | other results
CC(=O)[C@H]1CC[C@H]2[C@@H]3CC[C@H]4C[C@H](O)CC[C@]4(C)[C@H]3[C@@H](OC(=O)c3c(F)c(F)c(N=[N+]=[N-])c(F)c3F)C[C@]12C | 6.30 | Dose-dependent effect | 6.11 | 10 | 6 | inactive | 6.14 | 2.6 | 17 | Activity [4]: 50%; Activity [5]: 75%; Activity [12]: Active; Activity [13]: Active; Activity [14]: Active
CC(=O)[C@H]1CC[C@H]2[C@@H]3CC[C@H]4C[C@H](O)CC[C@]4(C)[C@H]3C(=O)C[C@]12C [ALFAXALONE] |  | Dose-dependent effect |  |  |  | inactive | 5.72 |  |  | Activity [15]: Active; Activity [16]: Active
CC(=O)[C@H]1CC[C@H]2[C@@H]3CC[C@H]4C[C@H](O)CC[C@]4(C)[C@H]3C3(C[C@]12C)N=N3 | 6.70 | Dose-dependent effect | 6.60 | 0.4 | 0.2 |  | 6.96 | 17 | 30 | Activity [17]: Active; Activity [18]: Active; Activity [19]: inactive; Activity [20]: Active; Activity [21]: Active; Activity [22]: Active
